Compounds with a hit are over-represented: about 2.2% of the library has one in this group of screens.
MT stabilizer – microtubule stabilization, imaging screen | 200,000 compounds, 0.83% hits | % tubulin-high responders, % at 10 µM | HeLa tubulin immunostaining HCS, 24 h; share of cells brighter than vehicle mean+2SD;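 active = plate Z-score above 3 for both tubulin-high and condensed-nucleus cell shares, with cell loss under 80%, at 10 µM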;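 also: anti alpha tubulin signal scored within the nucleus-defined area of each cell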
IEC-6 tox – IEC-6 cytotoxicity, counter-screen for KLF5 inhibitors. luminescence viability. inhibition, % at 5 µM. 290,000 compounds, 0.78% hits; in the data active = inhibition above about 22%;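 also: 0% = plate median of test compound wells and 100% = cytotoxic reference compound wells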
BaF3 parental – reduces parental Ba/F3 cell viability, JAK2V617F counter-screen; CellTiter-Glo ATP luminescence; inhibition, % at 5.6 µM; 220,000 compounds, 1.1% hits;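 active = inhibition above a per-campaign cutoff, the mean inhibition of all tested compounds plus 3 SD, cut at about 27% in these data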;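 also: 0% = DMSO wells and 100% = JAK Inhibitor I control wells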
Ba/F3 V617F tox – lowers viability of Ba/F3 cells expressing EpoR and JAK2V617F | 220,000 compounds, 1.1% hits | AID 1446 | ATP luminescence | inhibition, % at 5.6 µM;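 active = inhibition above the campaign mean plus 3 SD over all tested compounds, cut at about 24% in these data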;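 also: cytokine-independent growth of Ba/F3 cells driven by EpoR plus mutant JAK2; 0% = DMSO-treated cells and 100% = JAK inhibitor I control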
APP 5UTR inh – APP translation inhibition; SH-SY5Y APP 5'UTR-luciferase reporter, luminescence; inhibition, % at 2 µM; 190,000 compounds, 0.82% hits; AID 1285;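 active = inhibition above a set limit, derived from the sample mean plus 3 SD, cut at about 45% in these data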
b-catenin transl – beta-catenin nuclear translocation modulation; nuclear translocation activity, % at 5 µM; AID 1665; 190,000 compounds, 0.3% hits; HeLa beta-catenin nuclear translocation, immunofluorescence imaging;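 active = nuclear translocation activity above 50% at 5 µM, with a well cell count of 50 or more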;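 also: per-cell ratio of nuclear to cytoplasmic median beta-catenin stain intensity; plate controls were DMSO negative control for no effect and GSK-3 inhibitor IX positive control for full effect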
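Read-out: Nuclear/cytoplasmic beta-catenin signal ratio, % activation | Assay system: Human HeLa cell line | Times: 24 h compound exposure at 37°C, 5% CO2 | Signal: Fluorescence imaging of beta-catenin antibody stain plus DAPI | Dosing: 5 µM primary, 0.02–20 µM confirmation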
An asterisk follows results filed as active; . = not tested or not shown.

SMILES | MT stabilizer | IEC-6 tox | BaF3 parental | Ba/F3 V617F tox | APP 5UTR inh | b-catenin transl
CCN(c1ccc(NC(=O)c2ccc(Cl)nc2)cc1)C(C)C | 23* | 69* | 69* | 77* | 60* | 27
COCCNC(=S)NNC(=O)c1cc(C2CC2)nc2ccccc12 | . | 1 | . | . | . | .
CC(=O)Nc1cccc(C(=O)N/N=C/c2ccc(C)o2)c1 | . | 6 | 7 | 5 | -7 | 2
COc1cccc(CNC(=O)CCNC(=O)C2CCN(S(=O)(=O)c3ccccc3)CC2)c1 | . | -1 | . | . | . | .
CC(=O)c1ccc(S(=O)(=O)N2CCC(c3nc4ccccc4[nH]3)CC2)cc1 | . | 1 | . | . | . | .
CC(C)(C)C(=O)Nc1ccc(C(=O)NCc2cccnc2)cc1 | 2 | 1 | 6 | 5 | 5 | -6
CC12Cc3ccc4ccccc4c3C=C1C[N+](C)(C)C2 (centres undefined) | 2 | 3 | 40* | 27* | -3 | .
Cc1ccc(NC(=O)NNC(=O)Cn2nc(-c3ccccc3)c(-c3ccccc3)c(C#N)c2=O)cc1 | 27* | -2 | -1 | 1 | 7 | 0
CC(C)Cn1c(/C=N/Nc2nc3ccccc3[nH]2)nc2ccccc21 | 7 | -8 | 3 | 1 | 71* | 0
O=c1[nH]c(CN2CCN(c3ccccc3O)CC2)nc2scc(-c3ccccc3Cl)c12 | . | 2 | 2 | 4 | . | 0
Cc1c(C)n(Cc2ccc(F)cc2)c2ccc(C(=O)N3CCN(c4ccccn4)CC3)cc12 | . | 1 | . | . | . | .
NC(=O)c1ccc[n+](Cc2ccccc2)c1 | 5 | -4 | 4 | 2 | -16 | -1
CCOC(=O)c1sc(NNC(=O)c2ccc(C)cc2)nc1C | . | 1 | 1 | -6 | . | 0
COc1ccc(-n2c(-c3ccccc3)c[n+]3c2CCC3)cc1 | . | 2 | 63* | 75* | . | 2
CCOc1ccc(C(=O)Nc2ccc3[nH]ncc3c2)cc1 | . | -5 | . | . | . | .
O=C(c1cccc(Br)c1)N1CCN(C(=O)c2cccc(Br)c2)CC1 | 3 | 0 | 3 | 3 | -15 | 0
CCN(CC(=O)NCCc1ccc(S(N)(=O)=O)cc1)Cc1ccccc1 | . | -3 | . | . | . | .
CCN(CC)c1ccc(/C=C(/C#N)c2nc3ccccc3[nH]2)c(OC(C)C)c1 | 60* | -5 | 4 | -2 | -56 | .
CCOc1ccccc1NC(=O)c1nnn(CC(=O)Nc2ccc3c(c2)OCO3)c1N | . | 3 | . | . | . | .
Cc1cccc(NC(=S)NC(=O)c2oc3ccccc3c2C)n1 | . | -1 | . | . | . | .
COc1ccccc1NC(=S)N(Cc1ccco1)Cc1cc2cc(C)ccc2[nH]c1=O | 33* | 6 | 8 | 4 | -4 | 0
CCCC(NCC(O)COc1ccc(-c2ccccc2)cc1)c1ccccc1 (centres undefined) | 22* | 14 | -3 | -1 | 14 | -1
O=S(=O)(c1ccc(Cl)c(Cl)c1)c1snnc1-c1ccccc1 | 5 | 2 | 42* | 58* | 95* | 1
O=C(Nc1cccc(Cl)c1)Nc1ccnc(-c2cccnc2)n1 | 3 | -10 | 0 | 7 | 56* | 2
CN1/C(=C\C(=O)COc2ccc3c(c2)OCO3)C(C)(C)c2ccccc21 | 5 | 0 | 62* | 64* | 3 | .
SMILES | MT stabilizer | IEC-6 tox | BaF3 parental | Ba/F3 V617F tox | APP 5UTR inh | b-catenin transl
c1cnc2ccc(C(c3nnnn3C3CCCCC3)N3CCN(C4CCCCC4)CC3)cc2c1 (centres undefined) | 3 | -6 | 33* | 37* | 9 | .
CC(=O)Oc1c(I)cc(I)cc1C(=O)Nc1ccc(Cl)cc1 | . | 4 | . | . | . | .
Cc1cc(C)c(S(=O)(=O)Nc2ccc3c(c2)CCC3)c(C)c1 | 14* | 5 | 9 | 7 | 2 | 16
CCCCOc1ccc(/C=N/NC(=O)c2nnn(-c3nonc3N)c2C)cc1 | . | 6 | . | . | . | .
C=CCn1c(SCC(=O)c2[nH]c(C)c(C(=O)OCC)c2C)nc2scc(-c3ccc(OC)cc3)c2c1=O | 8 | -5 | 3 | -4 | 60* | 1
CN(C)c1ccc(-c2nc3ccccc3n2C)cc1 | 3 | 12 | 53* | 44* | -98 | 2
O=C(NCc1ccccc1)C(c1ccc(O)cc1)N(C(=O)c1cnccn1)c1ccccc1 (centres undefined) | . | 4 | . | . | . | .
CCCC(=O)N/C(N)=N/c1nc(C)c2cc(C)ccc2n1 | . | 0 | 20 | 13 | . | -2
CCC(=O)Nc1ccc(NC(=O)CSc2nc3cc4c(cc3cc2C)CCC4)cc1 | 2 | -3 | 4 | -2 | 6 | -4
CCN1CCN(c2ccc(NC(=O)c3ccc(Br)o3)cc2)CC1 | . | -3 | . | . | . | .
C=CCn1c(O)c(N=NC(=S)Nc2ccccc2C)c2cc(S(=O)(=O)N3CCOCC3)ccc21 | 4 | 9 | 8 | 0 | 34 | 0
COC(=O)c1ccccc1NC(=O)Cn1c(-c2nonc2N)nc2ccccc21 | 19* | 35* | 50* | 50* | 95* | 27
NC(=S)NNc1ccnc2cc(Cl)ccc12 | 4 | -1 | 7 | 0 | -6 | 7
COc1ccc(C(=O)c2ccc(Cl)cc2)cc1 | 1 | 8 | 6 | 1 | -2 | -8
CC(C)CC(=O)Nc1cccc(-c2nc3ncccc3o2)c1 | . | 5 | . | . | . | .
Cc1c(C(=O)Nc2cccc(F)c2)cnn1-c1ccccc1 | . | 1 | . | . | . | .
Nc1cc2c3c(cccc3c1)C(=O)N(CCN1CCCC1)C2=O | . | 62* | 83* | 97* | . | -1
CCOC(=O)c1[nH]c(C=O)c(C(=O)OCC)c1C | 5 | -4 | 3 | 4 | 91* | 2
Fc1ccc(-n2cc(-c3ccccc3)c3c(N4CCOCC4)ncnc32)cc1 | 3 | 4 | 6 | 1 | 12 | -3
O=C(CSc1nnc(COc2cccc3cccnc23)o1)N1CCc2ccccc21 | 2 | 1 | 94* | 0 | 7 | -3
Cc1c(N)cc[n+](CC(=O)c2ccccc2)c1C | 2 | 0 | 63* | 81* | 20 | -4
COc1ccc(-c2nn3c(-c4cccc(C)c4)nnc3s2)cc1OC | 33* | -2 | 2 | -3 | -2 | .
COc1ccc(S(=O)(=O)N2CC(C(=O)O)Oc3ccccc32)cc1 (centres undefined) | . | -10 | . | . | . | .
O=[N+]([O-])c1ccc(COc2ccc(Br)cc2CN2CCOCC2)cc1 | 6 | 1 | 90* | 2 | -10 | -5
O=C(COc1ccc([N+](=O)[O-])cc1Cl)NCC1CCCO1 (centres undefined) | 3 | 2 | 7 | 1 | 2 | -1
COc1ccc(C(=O)Nc2cccc(OC(=O)c3ccc(C)c(C)c3)c2)cc1 | 22* | -2 | 0 | -4 | -107 | 0
O=C1CCCN1CC(O)CS(=O)(=O)Cc1ccccc1Cl (centres undefined) | . | 0 | . | . | . | .
O=C(Nc1ccccc1C(F)(F)F)N1CCN(c2ccccn2)CC1 | 3 | 5 | 89* | 0 | -10 | -5
CCc1cc2c(=O)oc(-c3ccc(Br)cc3)nc2s1 | . | -1 | . | . | . | .
CC(C)Cn1c(N)c(C(=O)COC(=O)CC23CC4CC(CC(C4)C2)C3)c(=O)n(C)c1=O | 2 | 11 | 42* | 36* | 10 | .
